# Measurements as given in ChEMBL document CHEMBL1125571, “Potent inhibitors of platelet aggregation based upon the Arg-Gly-Asp-Phe sequence of fibrinogen. A proposal on the nature of the binding interaction between the Asp-carboxylate of RGDX mimetics and the platelet GP IIb-IIIa receptor” (J Med Chem, 1992).
# Key:
# [1] = molecular target: T1, Integrin alpha-IIb/beta-3 (Homo sapiens, UniProt P05106+P08514); test: Inhibition of Fibrinogen receptor binding; format: protein-complex assay
# [2] = molecular target: T1, Integrin alpha-IIb/beta-3; test: Inhibition of platelet aggregation (PRP) (inactive); format: functional
# Procedure, shortened: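 Aggregation of platelets in platelet-rich plasma was induced with ADP, and inhibition of this aggregation was measured.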
# [3] = molecular target: T1, Integrin alpha-IIb/beta-3; test: Inhibition of 125 I-Fibrinogen binding to Fibrinogen receptor (inactive); format: protein-complex assay
# [4] = molecular target: T1, Integrin alpha-IIb/beta-3; test: Inhibition of 125 I-Fibrinogen binding to Fibrinogen receptor; format: protein-complex assay
# T1 sequence (P05106 27-788 limits assumed): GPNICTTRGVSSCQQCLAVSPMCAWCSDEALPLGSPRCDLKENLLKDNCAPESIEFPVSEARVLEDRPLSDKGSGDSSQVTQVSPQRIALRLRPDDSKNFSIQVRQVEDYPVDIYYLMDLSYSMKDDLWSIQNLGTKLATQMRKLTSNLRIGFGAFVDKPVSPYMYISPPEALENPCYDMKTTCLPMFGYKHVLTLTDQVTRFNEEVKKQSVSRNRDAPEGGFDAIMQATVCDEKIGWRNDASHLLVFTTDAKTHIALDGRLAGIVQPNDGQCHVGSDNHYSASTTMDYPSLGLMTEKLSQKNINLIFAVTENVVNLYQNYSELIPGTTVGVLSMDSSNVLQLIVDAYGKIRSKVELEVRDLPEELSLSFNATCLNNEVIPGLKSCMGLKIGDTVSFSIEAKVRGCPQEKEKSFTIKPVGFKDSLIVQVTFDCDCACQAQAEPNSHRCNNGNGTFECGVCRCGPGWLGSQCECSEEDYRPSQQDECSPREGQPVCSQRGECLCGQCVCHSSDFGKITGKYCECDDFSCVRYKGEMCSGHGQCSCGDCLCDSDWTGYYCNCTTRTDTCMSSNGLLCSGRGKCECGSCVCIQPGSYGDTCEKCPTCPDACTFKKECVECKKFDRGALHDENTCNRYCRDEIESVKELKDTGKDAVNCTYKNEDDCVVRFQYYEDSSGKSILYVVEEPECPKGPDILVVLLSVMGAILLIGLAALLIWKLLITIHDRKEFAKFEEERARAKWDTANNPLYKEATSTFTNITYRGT
# T1 sequence (P08514 32-887 limits assumed): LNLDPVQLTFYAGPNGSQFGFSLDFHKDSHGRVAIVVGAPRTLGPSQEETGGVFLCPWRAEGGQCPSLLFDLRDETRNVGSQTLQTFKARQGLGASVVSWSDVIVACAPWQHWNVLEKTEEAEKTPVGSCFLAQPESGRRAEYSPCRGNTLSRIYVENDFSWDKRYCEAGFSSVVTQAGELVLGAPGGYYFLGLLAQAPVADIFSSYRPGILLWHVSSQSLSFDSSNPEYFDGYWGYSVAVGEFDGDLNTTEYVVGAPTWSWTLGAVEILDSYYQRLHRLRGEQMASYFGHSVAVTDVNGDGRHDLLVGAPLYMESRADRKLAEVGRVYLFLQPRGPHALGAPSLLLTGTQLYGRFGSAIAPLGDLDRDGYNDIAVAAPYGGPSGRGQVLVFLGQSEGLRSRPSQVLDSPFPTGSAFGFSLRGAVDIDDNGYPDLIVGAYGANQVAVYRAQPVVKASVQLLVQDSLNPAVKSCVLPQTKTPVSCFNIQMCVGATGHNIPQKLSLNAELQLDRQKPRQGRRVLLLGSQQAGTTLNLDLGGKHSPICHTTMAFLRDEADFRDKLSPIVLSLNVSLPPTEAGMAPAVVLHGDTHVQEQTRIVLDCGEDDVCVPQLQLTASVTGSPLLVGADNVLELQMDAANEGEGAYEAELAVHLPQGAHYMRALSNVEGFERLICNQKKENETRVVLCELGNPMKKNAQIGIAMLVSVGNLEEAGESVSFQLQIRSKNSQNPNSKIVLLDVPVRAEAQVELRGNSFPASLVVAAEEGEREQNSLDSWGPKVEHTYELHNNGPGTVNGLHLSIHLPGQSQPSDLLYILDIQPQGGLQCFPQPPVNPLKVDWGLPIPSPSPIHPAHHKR
# T1 sequence (P08514 891-1039 limits assumed): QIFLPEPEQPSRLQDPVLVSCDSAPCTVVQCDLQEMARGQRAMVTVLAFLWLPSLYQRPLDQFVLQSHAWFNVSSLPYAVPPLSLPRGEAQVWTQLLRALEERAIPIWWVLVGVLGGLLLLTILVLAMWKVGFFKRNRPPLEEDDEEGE
compound,measurement,setting,value
N=C(N)NCCCCCCCC(=O)N[C@@H](CC(=O)O)C(=O)N[C@@H](Cc1ccccc1)C(=O)O,IC50,[1],0.6 µM
N=C(N)NCCCCCCCC(=O)N[C@@H](CC(=O)O)C(=O)NCCc1ccccc1,IC50,[1],30 µM
N=C(N)NCCCCCCCC(=O)N[C@@H](CC1N=NN=N1)C(=O)N[C@@H](Cc1ccccc1)C(=O)O,IC50,[2],Not Active
same,IC50,[3],Not Active
N=C(N)NCCCCCCCC(=O)N[C@@H](CC(=O)O)C(=O)N[C@@H](Cc1ccccc1)C1N=NN=N1,IC50,[4],2 µM
